# Assay results taken from ChEMBL document CHEMBL1151733, “Pirinixic acid derivatives as novel dual inhibitors of microsomal prostaglandin E2 synthase-1 and 5-lipoxygenase” (J Med Chem, 2008).
# Active and inactive are the calls of the source. The calls are words filed in the database; no cut-off is given here.
# How the values were obtained:
# [1] = target: T1, Prostaglandin E synthase (Homo sapiens) (UniProt O14684); experiment: Inhibition of mPGES1 in human A549 cells assessed as inhibition of IL-1-beta-induced PGE2 formation at 5 uM by cell-intact assay; assay type: cell-based
# T1 sequence (whole entry): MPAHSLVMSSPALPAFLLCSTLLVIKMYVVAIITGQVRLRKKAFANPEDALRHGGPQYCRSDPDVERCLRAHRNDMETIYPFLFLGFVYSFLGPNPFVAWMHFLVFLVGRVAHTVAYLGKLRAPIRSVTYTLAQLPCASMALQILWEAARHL
# Method in brief: (§1)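 A549 cells stimulated with IL-1β for 72 h; 2 × 10⁶ cells in 0.5 mL PBS with 1 mM CaCl₂, preincubated with compound 10 min at 37 °C. Stimulated with 2.5 µM A23187, 1 µM AA and [³H]AA (18.4 kBq) for 15 min at 37 °C. Supernatant acidified; [³H]PGE₂ separated by SPE/RP-HPLC and counted by scintillation. Vehicle 0.1% DMSO; mean ± SE, n = 3.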
# [2] = target: T1, Prostaglandin E synthase (Homo sapiens); experiment: Inhibition of mPGES1 in human A549 cells assessed as inhibition of IL-1-beta-induced PGE2 formation at 10 uM by cell-intact assay; assay type: cell-based; method in brief: as §1
# [3] = target: T2, Prostaglandin G/H synthase 1 (Ovis aries) (UniProt P05979); experiment: Inhibition of ovine COX1 assessed as remaining activity at 10 uM relative to control
# T2 sequence (whole entry): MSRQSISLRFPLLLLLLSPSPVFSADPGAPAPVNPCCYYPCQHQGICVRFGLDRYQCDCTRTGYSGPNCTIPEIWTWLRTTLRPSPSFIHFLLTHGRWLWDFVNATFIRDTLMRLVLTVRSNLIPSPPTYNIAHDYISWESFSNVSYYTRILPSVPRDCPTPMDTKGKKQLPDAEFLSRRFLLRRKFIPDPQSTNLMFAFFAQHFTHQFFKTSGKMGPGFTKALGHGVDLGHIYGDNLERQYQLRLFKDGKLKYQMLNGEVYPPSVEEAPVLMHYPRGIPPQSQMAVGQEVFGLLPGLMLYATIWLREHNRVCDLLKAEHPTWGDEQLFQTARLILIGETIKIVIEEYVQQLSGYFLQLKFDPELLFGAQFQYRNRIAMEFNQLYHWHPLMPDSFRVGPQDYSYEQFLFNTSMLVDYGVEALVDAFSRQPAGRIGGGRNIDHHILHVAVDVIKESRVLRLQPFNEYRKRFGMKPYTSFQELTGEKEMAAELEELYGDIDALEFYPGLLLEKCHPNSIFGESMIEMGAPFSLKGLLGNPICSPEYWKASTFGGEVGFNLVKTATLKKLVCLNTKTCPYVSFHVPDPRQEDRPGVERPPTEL
# Method in brief: (§2)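 Ovine COX-1 (50 units) or human recombinant COX-2 (20 units) in 100 mM Tris pH 8 with 5 mM glutathione, 5 µM hemoglobin and 100 µM EDTA. Compound preincubation 5 min at 4 °C, then prewarming 60 s at 37 °C. AA added at 5 µM for COX-1 or 2 µM for COX-2, reacted 5 min at 37 °C. 12-HHT extracted and quantified by HPLC. Mean ± SE, n = 3.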
# [4] = target: T3, Polyunsaturated fatty acid 5-lipoxygenase (Homo sapiens) (UniProt P09917); experiment: Inhibition of 5-LO in human PMNL cells at 10 uM relative to control; assay type: cell-based
# T3 sequence (whole entry): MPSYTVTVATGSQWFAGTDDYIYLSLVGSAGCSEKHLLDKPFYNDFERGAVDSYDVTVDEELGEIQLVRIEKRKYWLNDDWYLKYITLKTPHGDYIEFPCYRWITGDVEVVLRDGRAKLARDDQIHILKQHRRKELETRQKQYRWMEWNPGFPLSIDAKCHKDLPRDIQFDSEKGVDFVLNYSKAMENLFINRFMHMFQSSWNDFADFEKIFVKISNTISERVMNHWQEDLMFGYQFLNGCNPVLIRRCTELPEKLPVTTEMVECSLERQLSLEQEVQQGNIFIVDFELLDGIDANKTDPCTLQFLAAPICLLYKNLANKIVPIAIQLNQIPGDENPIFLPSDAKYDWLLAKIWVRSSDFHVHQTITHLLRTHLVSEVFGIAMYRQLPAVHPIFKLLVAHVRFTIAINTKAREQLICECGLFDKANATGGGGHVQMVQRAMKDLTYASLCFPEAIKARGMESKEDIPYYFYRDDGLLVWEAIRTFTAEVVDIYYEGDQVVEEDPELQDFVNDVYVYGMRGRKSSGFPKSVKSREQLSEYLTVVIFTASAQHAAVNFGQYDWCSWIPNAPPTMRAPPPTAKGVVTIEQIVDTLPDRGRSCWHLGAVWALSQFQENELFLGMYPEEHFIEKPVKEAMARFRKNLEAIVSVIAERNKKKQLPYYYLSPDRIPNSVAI
# Method in brief: (§3)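 Freshly isolated human PMNL from leukocyte concentrates of healthy donors, 5 × 10⁶ cells/mL in PBS pH 7.4 with 1 mg/mL glucose and 1 mM CaCl₂. Preincubated with compound 15 min at RT, then stimulated with 2.5 µM A23187 plus 20 µM AA for 10 min at 37 °C. Stopped with methanol; LTB₄, its all-trans isomers and 5-H(P)ETE quantified by HPLC with PGB₁ internal standard.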
# [5] = target: T1, Prostaglandin E synthase (Homo sapiens); settings: A549, 33 uM
# [6] = target: T1, Prostaglandin E synthase (Homo sapiens); experiment: Inhibition of PGES1 in human A549 cell microsome assessed as PGE2 formation at 10 uM by cell-free assay relative to control; design: scale not given: the % may be the effect or the level left
# Method in brief: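 Microsomes from A549 cells grown with IL-1β (1 ng/mL, 72 h), diluted in 0.1 M potassium phosphate pH 7.4 with 2.5 mM glutathione. Compound or DMSO added 15 min before PGH₂ (20 µM final). Reaction ran 1 min at 4 °C and was stopped with FeCl₂/citric acid. PGE₂ isolated by C18 SPE, then RP-HPLC with UV at 195 nm against 11β-PGE₂ internal standard.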
# [7] = target: T4, Prostaglandin G/H synthase 2 (Homo sapiens, UniProt P35354); experiment: Inhibition of human recombinant COX2; method in brief: as §2
# T4 sequence (P35354 whole entry): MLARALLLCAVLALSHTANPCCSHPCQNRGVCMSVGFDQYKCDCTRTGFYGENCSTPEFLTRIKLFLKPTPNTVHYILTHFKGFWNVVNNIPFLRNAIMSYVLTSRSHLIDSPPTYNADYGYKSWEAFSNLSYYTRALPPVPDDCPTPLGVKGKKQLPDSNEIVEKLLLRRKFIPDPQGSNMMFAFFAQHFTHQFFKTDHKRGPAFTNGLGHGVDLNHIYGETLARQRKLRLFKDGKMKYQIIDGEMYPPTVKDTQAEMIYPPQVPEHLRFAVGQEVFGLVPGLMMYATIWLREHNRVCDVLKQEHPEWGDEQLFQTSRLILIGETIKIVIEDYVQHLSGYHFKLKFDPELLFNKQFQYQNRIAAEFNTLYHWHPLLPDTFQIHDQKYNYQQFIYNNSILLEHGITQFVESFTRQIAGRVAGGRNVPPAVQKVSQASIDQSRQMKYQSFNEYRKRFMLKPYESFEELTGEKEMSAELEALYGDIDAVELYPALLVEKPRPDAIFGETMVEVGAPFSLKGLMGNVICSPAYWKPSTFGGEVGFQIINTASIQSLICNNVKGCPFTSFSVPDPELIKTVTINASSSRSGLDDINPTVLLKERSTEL
# [8] = target: T5, Polyunsaturated fatty acid 5-lipoxygenase (Homo sapiens, UniProt P09917); experiment: Inhibition of 5-LO in PMNL cells; assay type: cell-based; method in brief: as §3
# T5 sequence (P09917 whole entry): T3 sequence (whole entry)
# [9] = target: T6, Prostaglandin G/H synthase 1 (Ovis aries, UniProt P05979); experiment: Inhibition of ovine COX1; method in brief: as §2
# T6 sequence (P05979 whole entry): T2 sequence (whole entry)
smiles,measurement,setting,value
Cc1ccc(-c2cc(C(F)(F)F)nn2-c2ccc(S(N)(=O)=O)cc2)cc1,Activity,[1],Active
COc1ccc2c(c1)c(CC(=O)O)c(C)n2C(=O)c1ccc(Cl)cc1,Activity,[2],Active
same,Activity,[3],19%
CC(C)c1ccc2c(c1)c(SC(C)(C)C)c(CC(C)(C)C(=O)O)n2Cc1ccc(Cl)cc1,Activity,[4],inactive
same,inhibition,[5],63%
same,Activity,[6],26%
same,IC50,[7],> 10 µM
same,IC50,[8],0.09 µM
same,IC50,[9],> 10 µM
